The source made the active and inactive calls. No cut-off for these calls is given here.
What was measured:
[1] = biological target: Human immunodeficiency virus type 1 integrase (Human immunodeficiency virus 1, UniProt Q7ZJM1); assay: Inhibition of HIV1 His6-tagged integrase assessed as inhibition of interaction with recombinant flag-tagged LEDGF/p75 incubated for 30 mins prior to substrate addition measured after 1 hr by AlphaScreen assay
Outline: (§1)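 AlphaScreen in 25 mM Tris-HCl pH 7.4, 150 mM NaCl, 1 mM MgCl2, 0.01% Tween-20 and 0.1% BSA. His6-integrase (300 nM final) was preincubated with compound for 30 min at 4°C. Flag-LEDGF/p75 (100 nM) was then added for 1 h at 4°C. Ni-chelate acceptor and anti-flag donor beads (20 μg/ml each) followed for 1 h at 30°C, protected from light. Acceptor emission was read.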

[2] = biological target: Human immunodeficiency virus type 1 integrase (Human immunodeficiency virus 1) (UniProt Q7ZJM1); assay: Inhibition of HIV1 His6-tagged integrase assessed as inhibition of interaction with recombinant flag-tagged LEDGF/p75 at 100 uM incubated for 30 mins prior to substrate addition measured after 1 hr by AlphaScreen assay; outline: as §1
[3] = test system: Human immunodeficiency virus; assay: Antiviral activity against HIV 3B infected in human MT4 cells assessed as inhibition of virus-induced cytopathic effect by MTT assay; format: functional, organism-based; conditions: Human immunodeficiency virus 1, 3B
Outline: (§2)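 HIV(IIIB) stock titrated on MT-4 cells to set the CCID50. MT-4 cells were infected with 100-300 CCID50 in the presence of five-fold serial compound dilutions. Protection from virus-induced cytopathic effect was read spectrophotometrically as MTT reduction to formazan by viable cells. EC50 is the concentration giving 50% protection. CC50 was determined in parallel on cells.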

[4] = Selectivity index, ratio of CC50 for human MT4 cells to EC50 for HIV 3B; format: toxicity, cell-based; conditions: read-out: Ratio CC50/EC50; outline: as §2

Human immunodeficiency virus type 1 integrase, sequence (Q7ZJM1 whole entry): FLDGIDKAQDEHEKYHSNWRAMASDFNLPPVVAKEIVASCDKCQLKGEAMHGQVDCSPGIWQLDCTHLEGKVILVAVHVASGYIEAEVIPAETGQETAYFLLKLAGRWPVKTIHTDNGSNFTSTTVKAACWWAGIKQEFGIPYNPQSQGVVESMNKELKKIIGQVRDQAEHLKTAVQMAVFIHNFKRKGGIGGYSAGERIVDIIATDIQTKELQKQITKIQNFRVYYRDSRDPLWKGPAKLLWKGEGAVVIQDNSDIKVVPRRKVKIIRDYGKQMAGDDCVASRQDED
Human immunodeficiency virus type 1 integrase (Human immunodeficiency virus 1), sequence (Q7ZJM1 as listed by the source): as the sequence (Q7ZJM1 whole entry) above

SMILES | IC50 [1] [µM] | inhibition [2] | EC50 [3] [µM] | selectivity ratio [4]
CCOc1cc(/C=C2\SC(=S)N(C(C(=O)O)C(C)C)C2=O)ccc1O (stereo not given) | 25 | – | – | –
COc1cc(/C=C2\SC(=S)N(C(C(=O)O)C(C)C)C2=O)ccc1O (stereo not given) | – | 43% | – | –
COc1ccc(/C=C2\SC(=S)N(C(C(=O)O)C(C)C)C2=O)cc1OC (stereo not given) | – | inactive | – | –
CCOc1cc(/C=C2\SC(=S)N(C(C(=O)O)C(C)C)C2=O)ccc1OC (stereo not given) | – | 20% | – | –
COc1ccc(/C=C2\SC(=S)N(CCC(=O)O)C2=O)cc1 | > 100 | 66% | 2.41 | 61
COc1ccc(/C=C2\SC(=S)N(C(C(=O)O)C(C)C)C2=O)cc1 (stereo not given) | 41.3 | – | – | –
COc1ccc(/C=C2\SC(=S)N(CC(=O)O)C2=O)cc1 | – | 36% | – | –
CCC(C(=O)O)N1C(=O)/C(=C/c2ccc(OC)cc2)SC1=S (stereo not given) | > 100 | 54% | – | –
CCOc1ccc(/C=C2\SC(=S)N(C(C(=O)O)C(C)C)C2=O)cc1OC (stereo not given) | – | 28% | – | –
COc1ccc2nc(/C=C3\SC(=S)N(C(C(=O)O)C(C)C)C3=O)ccc2c1 (stereo not given) | 15.8 | – | – | –
COc1ccc(/C=C2\SC(=S)N(C(C)C(=O)O)C2=O)cc1 (stereo not given) | – | 47% | – | –
CC(C)C(C(=O)O)N1C(=O)/C(=C/c2ccc(O)cc2)SC1=S (stereo not given) | 43.7 | 77% | – | –
COc1ccc(/C=C2\SC(=S)N(C(C)CC(=O)O)C2=O)cc1 (stereo not given) | – | 29% | – | –
CC(C)C(C(=O)O)N1C(=O)/C(=C/c2cccc3ccccc23)SC1=S (stereo not given) | 18.7 | 89% | – | –
